Publication PMC12573768 (RSC Advances, 2025)
Like-named read-outs stand apart in the source and are kept apart here.

What was measured:
[1] = system: AGEs formation in BSA-fructose model; assay: AGEs inhibition, fluorescence, BSA-fructose model; assay type: biochemical; settings: 50 °C 24 hours
Outline: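 Test compound and BSA-fructose solution mixed 1:1 and incubated at 50 °C for 24 h, with aminoguanidine as positive control. An aliquot of the mixture was diluted fivefold and fluorescence read at excitation 375 nm and emission 440 nm. Inhibition was calculated from control, control blank, sample and sample blank intensities. Run in triplicate; IC50 derived; mean ± SEM.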

[2] = system: fructosamine formation in BSA-fructose model; assay: Fructosamine inhibition, NBT assay, BSA-fructose model; assay type: biochemical; settings: 50 °C 24 hours
Outline: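 Test compound and BSA-fructose solution mixed 1:1 and incubated at 50 °C for 24 h, with aminoguanidine as positive control. Incubated mixture was treated with 300 μM NBT in 0.1 M sodium carbonate, pH 10.6, at 37 °C for 15 min, then absorbance read at 530 nm. Inhibition was calculated with control and sample blanks. Run in triplicate; mean ± SEM.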

[3] = biological target: T1, porcine pancreatic α-amylase (Sus scrofa, UniProt P00690); assay: α-Amylase inhibitory activity; assay type: biochemical
T1 sequence (P00690 16-511): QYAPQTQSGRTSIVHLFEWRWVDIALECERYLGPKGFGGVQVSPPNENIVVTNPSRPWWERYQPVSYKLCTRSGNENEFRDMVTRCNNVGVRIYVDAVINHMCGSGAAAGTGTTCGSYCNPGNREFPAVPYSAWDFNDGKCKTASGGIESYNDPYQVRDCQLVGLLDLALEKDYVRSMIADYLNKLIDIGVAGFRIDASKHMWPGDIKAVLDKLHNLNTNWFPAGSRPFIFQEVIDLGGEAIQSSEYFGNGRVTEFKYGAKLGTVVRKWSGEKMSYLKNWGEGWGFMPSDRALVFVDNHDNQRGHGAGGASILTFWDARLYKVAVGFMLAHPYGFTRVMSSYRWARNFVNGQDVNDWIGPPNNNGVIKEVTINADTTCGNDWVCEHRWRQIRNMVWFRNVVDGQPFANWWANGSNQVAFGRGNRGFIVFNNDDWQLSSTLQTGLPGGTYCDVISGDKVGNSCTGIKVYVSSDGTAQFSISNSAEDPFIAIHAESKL

[4] = Free radical scavenging activity; settings: for IC50: read-out: (IC50 ± SEM) Antioxidant activity (DPPH radical)
Outline: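 Test compound in DMSO mixed with 0.2 mM DPPH in 95% methanol (1:3 by volume) and held 1 h in the dark at room temperature. Absorbance read at 517 nm; scavenging calculated relative to control, with ascorbic acid as reference. IC50 from non-linear regression; triplicate; mean ± SEM.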

[5] = biological target: T2, α-glucosidase (Saccharomyces cerevisiae, UniProt P53341); assay: α-Glucosidase inhibitory activity; assay type: biochemical
T2 sequence (P53341 whole entry): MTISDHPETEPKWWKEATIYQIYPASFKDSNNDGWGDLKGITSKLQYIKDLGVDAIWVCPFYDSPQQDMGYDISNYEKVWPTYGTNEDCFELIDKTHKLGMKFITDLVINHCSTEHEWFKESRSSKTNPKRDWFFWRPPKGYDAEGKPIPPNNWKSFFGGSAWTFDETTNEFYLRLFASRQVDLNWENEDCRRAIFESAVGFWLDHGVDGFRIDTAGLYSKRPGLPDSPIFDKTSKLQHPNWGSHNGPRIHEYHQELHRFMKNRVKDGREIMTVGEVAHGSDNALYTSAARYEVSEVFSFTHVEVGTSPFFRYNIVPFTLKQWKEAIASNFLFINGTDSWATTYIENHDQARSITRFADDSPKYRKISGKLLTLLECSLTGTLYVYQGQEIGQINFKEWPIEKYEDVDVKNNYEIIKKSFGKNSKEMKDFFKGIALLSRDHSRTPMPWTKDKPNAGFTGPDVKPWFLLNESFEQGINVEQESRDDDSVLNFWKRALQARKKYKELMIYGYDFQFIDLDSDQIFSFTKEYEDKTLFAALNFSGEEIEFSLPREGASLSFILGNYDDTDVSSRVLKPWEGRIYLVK

[6] = system: 3T3-L1 cells; assay: MTT cytotoxicity assay; assay type: cell-based; settings: 3T3-L1, up to 50 μM, 12 hours
Outline: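 3T3-L1 cells grown in DMEM with 10% FBS, 1% penicillin–streptomycin and 0.2% amphotericin at 37 °C, 5% CO2. Seeded at 2.0 × 10^4 cells/well overnight, PBS-washed, then exposed to test compound (0–50 μM in DMEM) for 12 h. After washing, 0.05% MTT in DMEM for 3 h; formazan dissolved in DMSO and read at 590 nm (reference 620 nm). IC50 by non-linear regression; triplicate.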

[7] = Stability under physiological conditions; assay type: physicochemical; settings: 200 μM, 1X PBS pH 7.4, 37 °C, 10 days
Outline: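 Test compound at 200 μM in 1X PBS, pH 7.4, incubated at 37 °C. A sample taken immediately was extracted three times with ethyl acetate, evaporated and stored at −20 °C; a second sample was extracted likewise after 10 days. Both residues were analysed by LC-MS on a C18 column.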

[8] = cited from earlier work; for Stability improvement compared to ester form: rat plasma, Yang et al. ref 58
[9] = biological target: T3, α-amylase (Sus scrofa, UniProt P00690); settings: vs EGCG, Liu et al. ref 37; cited from earlier work
T3 sequence (P00690 16-511): T1 sequence (P00690 16-511)

[10] = biological target: T2, α-glucosidase; settings: vs EGCG, Liu et al. ref 37; cited from earlier work
[11] = system: C57BL/KsJ-db/db mice; settings: Jung et al. ref 52; cited from earlier work
[12] = in vivo study by Wang et al. ref 55; cited from earlier work
[13] = system: Caco-2 monolayer; settings: Caco-2 cell model ref 55; cited from earlier work

For `N=C(N)NN` [AG, Aminoguanidine, reference compound], the “Inhibition of AGEs” value ([1]; 5 mM) was 43%, the “Inhibition of AGEs” value ([1]; 10 mM) was 70% and the “Inhibition of fructosamine formation” value ([2]; 5 mM) was 9%. The “Inhibition of fructosamine formation” value ([2]; 10 mM) was 30%.
Compound `CCCCCCCCCCCCNC(=O)/C=C/c1ccc(O)c(O)c1` [CA12, (E)-3-(3,4-Dihydroxyphenyl)-N-dodecylacrylamide] has an IC50 [3] of 72.8 ± 1.83 µM, an IC50 ([4]; mean ± SEM, triplicate) of 16.4 ± 0.48 µM and an IC50 [5] of 17.4 ± 0.87 µM.
In the case of `CCCCCCCCCCCCCCNC(=O)/C=C/c1ccc(O)c(O)c1` [CA14, (E)-3-(3,4-Dihydroxyphenyl)-N-tetradecylacrylamide], the “Inhibition of AGEs” value ([1]; 5 mM) is reported as 44%, the “Inhibition of AGEs” value ([1]; 10 mM) is reported as 79% and the “Cytotoxicity (cell viability, MTT)” value [6] is reported as “no significant cytotoxicity”. For the same compound, the IC50 [3] was 27 ± 0.83 µM, the “Antioxidant activity relative to 15c” value ([4]; ratio of DPPH IC50 values, vs 15c) was 1.2 fold and the “Antioxidant activity relative to CA” value ([4]; ratio of DPPH IC50 values, vs CA) was 2.5 times. The “Antioxidant activity relative to Vitamin C” value ([4]; ratio of DPPH IC50 values, vs Vitamin C) was 2.3 fold, the IC50 ([4]; mean ± SEM, triplicate) was 14 ± 0.38 µM and the “Stability under physiological conditions (degradation by LC-MS)” value [7] was “did not exhibit any degradation”. The “Inhibition of fructosamine formation” value ([2]; 5 mM) was 33%, the “Inhibition of fructosamine formation” value ([2]; 10 mM) was 70% and the IC50 [5] was 1.94 ± 0.06 µM. For the same compound, the “α-Glucosidase inhibition potency relative to parent CA” value ([5]; ratio of IC50 values, vs CA) was 6392 times and the “α-Glucosidase inhibition potency relative to acarbose” value ([5]; ratio of IC50 values, vs acarbose) was 113 times.
With `CCCCNC(=O)/C=C/c1ccc(O)c(O)c1` [CA4, (E)-3-(3,4-Dihydroxyphenyl)-N-butylacrylamide] the IC50 [3] was greater than 500 µM, the IC50 ([4]; mean ± SEM, triplicate) was 20.8 ± 0.45 µM and the IC50 [5] was 38 ± 1.57 µM.
In the case of `O=C(/C=C/c1ccc(O)c(O)c1)OCCc1ccccc1` [CAPE, caffeic acid phenethyl ester], the “Stability in rat plasma” value ([8]; esterases ref 57) is given as “rapid decomposition”.
`CCCCCCCCCCNC(=O)/C=C/c1ccc(O)c(O)c1` [CA10, (E)-3-(3,4-Dihydroxyphenyl)-N-decylacrylamide] gave an IC50 [3] greater than 500 µM, an IC50 ([4]; mean ± SEM, triplicate) of 23.4 ± 0.77 µM and an IC50 [5] of 19.1 ± 0.64 µM.
For EGCG palmitate, the “α-Amylase inhibition better than EGCG” value [9] is listed as 4.5 times and the “α-Glucosidase inhibition better than EGCG” value [10] is listed as 52 times.
Work on `CCCCCCCCCCCCCCCCNC(=O)/C=C/c1ccc(O)c(O)c1` [CA16, (E)-3-(3,4-Dihydroxyphenyl)-N-hexadecylacrylamide] yielded an IC50 [3] of 58.4 ± 2.68 µM, an IC50 ([4]; mean ± SEM, triplicate) of 15.1 ± 0.3 µM and an IC50 [5] of 24.8 ± 0.46 µM.
With `C[C@H]1O[C@H](O[C@H]2[C@H](O)[C@@H](O)[C@@H](O[C@H]3[C@H](O)[C@@H](O)C(O)O[C@@H]3CO)O[C@@H]2CO)[C@H](O)[C@@H](O)[C@@H]1N[C@H]1C=C(CO)[C@@H](O)[C@H](O)[C@H]1O` (stereo partly shown) [Acarbose, reference compound] the “(IC50 ± SEM) Antioxidant activity (DPPH radical)” value ([4]; mean ± SEM, triplicate) was “No activity”.
With `CCCCCCNC(=O)/C=C/c1ccc(O)c(O)c1` [CA6, (E)-3-(3,4-Dihydroxyphenyl)-N-hexylacrylamide] the IC50 [3] was greater than 500 µM, the IC50 ([4]; mean ± SEM, triplicate) was 23.7 ± 0.59 µM and the IC50 [5] was 51.5 ± 2.36 µM.
For `O=C1O[C@H]([C@@H](O)CO)C(O)=C1O` [Vitamin C, L-ascorbic acid, reference compound], the “(IC50 ± SEM) α-Amylase inhibition” value ([3]; mean ± SEM, triplicate) was “No activity”, the IC50 ([4]; mean ± SEM, triplicate) was 32.7 ± 0.47 µM and the “(IC50 ± SEM) α-Glucosidase inhibition” value ([5]; mean ± SEM, triplicate) was “No activity”.
In the case of `O=C(/C=C/c1ccc(O)c(O)c1)NCCc1ccccc1` [CAPA, caffeic acid phenethyl amide], the “Stability improvement compared to ester form” value ([8]; 25 °C) is listed as 118 fold and the “Stability improvement compared to ester form” value ([8]; 37 °C) is listed as 77 fold.
Compound `CCCCCCCCNC(=O)/C=C/c1ccc(O)c(O)c1` [CA8, (E)-3-(3,4-Dihydroxyphenyl)-N-octylacrylamide] has an IC50 [3] greater than 500 µM, an IC50 ([4]; mean ± SEM, triplicate) of 24.3 ± 0.58 µM and an IC50 [5] of 13.7 ± 0.44 µM.
For `O=C(O)/C=C/c1ccc(O)c(O)c1` [CA, Caffeic acid], the IC50 ([4]; mean ± SEM, triplicate) is listed as 34.3 ± 0.52 µM, the “Blood glucose lowering effect” value [11] is listed as “significant blood glucose lowering effect” and the Bioavailability [12] is listed as 14.70%. The Caco-2 monolayer permeability [13] was “poor”.
